The record followed here is ChEMBL document CHEMBL4364323, “Synthesis and biological evaluation of moxifloxacin-acetyl-1,2,3-1H-triazole-methylene-isatin hybrids as potential anti-tubercular agents against both drug-susceptible and drug-resistant Mycobacterium tuberculosis strains” (Eur J Med Chem, 2019).

Series [1] in a line: Selectivity index, ratio of CC50 for African green monkey Vero cells to MIC for Mycobacterium tuberculosis H37Rv. The series is classed as toxicity. Conditions: read-out: Selectivity Index.
The subject of a further series is CHO. The series can be described thus: Cytotoxicity against CHO cells assessed as slight change in cell viability at 128 to 4 ug/ml. It counts as cell-based, Cricetulus griseus. As to conditions: chinese hamster.
A short description of series [2]: Cmax in SPF ICR mouse at 100 mg/kg, sc. The series is classed as ADME, organism-based. Further details: dose 100 mg/kg, route subcutaneous. Conditions: in vivo. The essentials: (§1)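 Female SPF ICR mice (20-25 g) dosed once at 100 mg/kg by subcutaneous injection. Plasma concentration-time data were collected. Cmax, Tmax, t1/2 and AUC0-inf were taken directly from the experimental data.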

The nature of series [3]: Tmax in SPF ICR mouse at 100 mg/kg, sc. It counts as ADME, organism-based. Conditions: in vivo. The procedure, abridged: as §1
Series [4] is described as follows: Cytotoxicity against African green monkey Vero cells incubated for 72 hrs by MTT assay. The series is classed as cell-based. Conditions: chlorocebus sabaeus. The procedure, abridged:
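Compounds were dissolved in DMSO and tested at 128 to 4 μg/mL. VERO cells were grown in MEM with Earle's salts plus 10% FBS at 37 °C, 5% CO2, seeded at 1×10^4 cells/well and allowed to recover 24 h. Cells were then exposed to compound or drug-free medium for 72 h. Viability was read by MTT, and CC50 was calculated by Bliss analysis.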

Series [5] is described as follows: Half life in SPF ICR mouse at 100 mg/kg, sc. As to conditions: in vivo. It counts as ADME, organism-based.
Series [6] can be described thus: AUC (0 to infinity) in SPF ICR mouse at 100 mg/kg, sc. The series is classed as ADME, organism-based. Further details: dose 100 mg/kg, route subcutaneous, time infinity. As to conditions: in vivo. The essentials:
as §1

In series [7] the test system is Mycobacterium tuberculosis. The series can be described thus: Antimycobacterial activity against Mycobacterium tuberculosis H37Rv incubated for 7 days by rapid direct susceptibility test. It counts as functional. Conditions: 168 h. The procedure, abridged: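 Two-fold compound dilutions were mixed with MTB suspension containing 4×10 -3 mg cells per well and incubated at 37 °C in a wet box. MIC was read from the quantity and state of cells in each well under a continuous visual high-magnification system and was re-determined 7 days later.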

The target of series [8] is DNA gyrase subunit A/DNA gyrase subunit B (Mycobacterium tuberculosis (strain ATCC 25618 / H37Rv), UniProt P9WG45+P9WG47). The series is described as follows: Inhibition of Mycobacterium tuberculosis DNA gyrase. It counts as protein-complex assay.

pIC50: −log10 of the molar value. ≈ marks a conversion by molar mass, not a printed value.

DNA gyrase subunit A/DNA gyrase subunit B, sequence (P9WG45 whole entry): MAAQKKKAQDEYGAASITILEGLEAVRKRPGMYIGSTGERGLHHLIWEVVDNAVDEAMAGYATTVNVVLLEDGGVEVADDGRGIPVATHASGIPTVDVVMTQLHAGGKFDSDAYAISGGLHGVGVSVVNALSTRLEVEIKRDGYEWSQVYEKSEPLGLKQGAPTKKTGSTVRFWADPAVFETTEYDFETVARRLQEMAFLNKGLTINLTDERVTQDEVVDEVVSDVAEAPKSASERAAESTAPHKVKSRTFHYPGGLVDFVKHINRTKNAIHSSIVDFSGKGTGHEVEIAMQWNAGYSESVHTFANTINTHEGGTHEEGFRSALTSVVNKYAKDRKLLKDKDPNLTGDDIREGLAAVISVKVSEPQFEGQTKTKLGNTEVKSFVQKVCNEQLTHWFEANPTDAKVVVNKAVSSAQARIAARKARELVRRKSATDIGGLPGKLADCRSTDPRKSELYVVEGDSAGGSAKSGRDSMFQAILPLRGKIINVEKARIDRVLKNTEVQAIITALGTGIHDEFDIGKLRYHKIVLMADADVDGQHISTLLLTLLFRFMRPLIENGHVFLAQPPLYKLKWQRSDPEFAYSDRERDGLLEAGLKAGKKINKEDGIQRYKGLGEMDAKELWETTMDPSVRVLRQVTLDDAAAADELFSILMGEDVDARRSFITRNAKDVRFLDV
DNA gyrase subunit A/DNA gyrase subunit B, sequence (P9WG47 whole entry): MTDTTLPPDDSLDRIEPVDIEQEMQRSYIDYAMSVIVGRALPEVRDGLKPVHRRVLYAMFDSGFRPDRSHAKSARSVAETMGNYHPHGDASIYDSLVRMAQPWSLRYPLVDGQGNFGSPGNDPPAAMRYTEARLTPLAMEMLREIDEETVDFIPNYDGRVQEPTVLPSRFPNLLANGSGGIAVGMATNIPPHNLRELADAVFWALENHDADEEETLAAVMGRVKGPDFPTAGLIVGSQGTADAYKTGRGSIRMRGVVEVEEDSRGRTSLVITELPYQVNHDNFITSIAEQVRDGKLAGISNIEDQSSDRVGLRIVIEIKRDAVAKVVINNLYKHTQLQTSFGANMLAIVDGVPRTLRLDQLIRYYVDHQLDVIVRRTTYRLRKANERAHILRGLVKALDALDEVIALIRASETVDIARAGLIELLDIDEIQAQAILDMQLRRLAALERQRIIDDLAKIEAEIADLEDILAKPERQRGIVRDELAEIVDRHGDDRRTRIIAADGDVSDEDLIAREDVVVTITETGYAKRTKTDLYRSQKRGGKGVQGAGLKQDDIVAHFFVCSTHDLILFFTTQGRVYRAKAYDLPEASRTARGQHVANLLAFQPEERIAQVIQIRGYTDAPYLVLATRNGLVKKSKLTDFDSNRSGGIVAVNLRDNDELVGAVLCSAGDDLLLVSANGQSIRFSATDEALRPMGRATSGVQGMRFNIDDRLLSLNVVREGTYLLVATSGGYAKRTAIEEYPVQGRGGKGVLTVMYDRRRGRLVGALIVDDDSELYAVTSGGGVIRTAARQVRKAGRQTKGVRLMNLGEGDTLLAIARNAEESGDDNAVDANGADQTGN

Turning to `CO/N=C1/C(=O)N(Cc2cn(CC(=O)N3CCC[C@@H]4CN(c5c(F)cc6c(=O)c(C(=O)O)cn(C7CC7)c6c5OC)C[C@@H]43)nn2)c2ccccc21`, in series [1], the selectivity ratio was 256. Further, in the series with CHO, the Activity entry is given as “Toxic”. In series [2], this molecule gave a Cmax of 3250 ng/mL. The time of peak concentration (Tmax) in series [3] was 39 min. It took 128 µg/mL (≈ 183 µM) to reach half-maximal cytotoxicity in [4] (CC50 at 72 h). Besides, in series [5], the half-life was 186 min. This molecule also returned an AUC(0-inf) in series [6] of 6440 ng·h/mL. The molecule also displayed an MIC in series [7] of 0.5 µg/mL (≈ 0.716 µM). Also, the pIC50 in series [8] was 5.07.
As for `COc1c(N2C[C@H]3CCCN(C(=O)Cn4cc(CN5C(=O)/C(=N/NC(N)=S)c6ccccc65)nn4)[C@H]3C2)c(F)cc2c(=O)c(C(=O)O)cn(C3CC3)c12`, the selectivity ratio in [1] was 128. Further, the Activity result in the series on CHO is “Toxic”. This molecule also yielded a peak concentration (Cmax) in series [2] of 1400 ng/mL. In addition, the time to peak (Tmax) in series [3] was 52 min. The molecule further returned a CC50 at 72 h in [4] of 16 µg/mL (≈ 21.5 µM). Also, in [5], the half-life was 258 min. Besides, in series [6], the AUC(0-inf) is 3270 ng·h/mL. The same molecule displayed an MIC in [7] of 0.12 µg/mL (≈ 0.162 µM). Besides, the pIC50 in [8] is 5.17.
As to `COc1c(N2C[C@H]3CCCN(C(=O)Cn4cc(CN5C(=O)/C(=N/NC(N)=S)c6cc(F)ccc65)nn4)[C@H]3C2)c(F)cc2c(=O)c(C(=O)O)cn(C3CC3)c12`, the selectivity ratio in [1] was 32. Moreover, half-maximal cytotoxicity in [4] (CC50 at 72 h) was put at 8 µg/mL (≈ 10.5 µM). The lowest concentration to inhibit growth in [7] (MIC) was 0.25 µg/mL (≈ 0.329 µM). Also, the pIC50 in series [8] is 4.98.
In the case of `CO/N=C1/C(=O)N(Cc2cn(CC(=O)N3CCC[C@@H]4CN(c5c(F)cc6c(=O)c(C(=O)O)cn(C7CC7)c6c5OC)C[C@@H]43)nn2)c2ccc(F)cc21`, the selectivity ratio in [1] was 32. Moreover, in [4], half-maximal cytotoxicity (CC50 at 72 h) was put at 32 µg/mL (≈ 44.6 µM). In addition, the MIC in series [7] came out at 1 µg/mL (≈ 1.4 µM).
On to `COc1c(N2C[C@H]3CCCN(C(=O)Cn4cc(CN5C(=O)C(=O)c6cc(F)ccc65)nn4)[C@H]3C2)c(F)cc2c(=O)c(C(=O)O)cn(C3CC3)c12`, for which, in series [1], the selectivity ratio was found to be 16. This molecule also yielded a CC50 at 72 h in series [4] of 16 µg/mL (≈ 23.3 µM). The same molecule yielded an MIC in series [7] of 1 µg/mL (≈ 1.45 µM).
In the case of `COc1c(N2C[C@H]3CCCN(C(=O)Cn4cc(CN5C(=O)/C(=N/O)c6ccccc65)nn4)[C@H]3C2)c(F)cc2c(=O)c(C(=O)O)cn(C3CC3)c12`, the selectivity ratio in [1] is 32. Moreover, the half-maximal cytotoxic concentration (CC50) at 72 h in series [4] came to 32 µg/mL (≈ 46.7 µM). Further, in [7], the lowest concentration to inhibit growth (MIC) was 1 µg/mL (≈ 1.46 µM).
`COc1c(N2C[C@H]3CCCN(C(=O)Cn4cc(CN5C(=O)/C(=N/O)c6cc(F)ccc65)nn4)[C@H]3C2)c(F)cc2c(=O)c(C(=O)O)cn(C3CC3)c12`: the selectivity ratio in series [1] is 8. Besides, the midpoint of cytotoxicity in series [4], the CC50 at 72 h, lay at 16 µg/mL (≈ 22.8 µM). In series [7], this molecule displayed an MIC of 2 µg/mL (≈ 2.85 µM).
Regarding `COc1c(N2C[C@H]3CCCN(C(=O)Cn4cc(CN5C(=O)C(=O)c6cccc(F)c65)nn4)[C@H]3C2)c(F)cc2c(=O)c(C(=O)O)cn(C3CC3)c12`, in series [1], the selectivity ratio is 4. Further, it took 32 µg/mL (≈ 46.5 µM) to reach half-maximal cytotoxicity in series [4] (CC50 at 72 h). The molecule also yielded an MIC in series [7] of 8 µg/mL (≈ 11.6 µM).
Turning to `CO/N=C1/C(=O)N(Cc2cn(CC(=O)N3CCC[C@@H]4CN(c5c(F)cc6c(=O)c(C(=O)O)cn(C7CC7)c6c5OC)C[C@@H]43)nn2)c2c(F)cccc21`, the selectivity ratio in series [1] came out at 1. This molecule had a CC50 at 72 h in series [4] of 16 µg/mL (≈ 22.3 µM). This molecule yielded an MIC in series [7] of 16 µg/mL (≈ 22.3 µM).
Turning to `COc1c(N2C[C@H]3CCCN(C(=O)Cn4cc(CN5C(=O)/C(=N/O)c6cccc(F)c65)nn4)[C@H]3C2)c(F)cc2c(=O)c(C(=O)O)cn(C3CC3)c12`, the selectivity ratio in [1] was 1. In series [4], half-maximal cytotoxicity (CC50 at 72 h) was put at 16 µg/mL (≈ 22.8 µM). It took 16 µg/mL (≈ 22.8 µM) to inhibit growth in series [7] (MIC).
As to `COc1c(N2C[C@H]3CCCN(C(=O)Cn4cc(CN5C(=O)C(=O)c6ccccc65)nn4)[C@H]3C2)c(F)cc2c(=O)c(C(=O)O)cn(C3CC3)c12`, the selectivity ratio in series [1] worked out at 128. Besides, half-maximal cytotoxicity in series [4] (CC50 at 72 h) was put at 32 µg/mL (≈ 47.8 µM). The MIC in series [7] was found to be 0.25 µg/mL (≈ 0.373 µM). Also, the pIC50 in series [8] was 5.22.
Consider `COc1c(N2C[C@H]3CCCN(C(=O)Cn4cc(CN5C(=O)/C(=N/NC(N)=S)c6cccc(F)c65)nn4)[C@H]3C2)c(F)cc2c(=O)c(C(=O)O)cn(C3CC3)c12`, for which the selectivity ratio in series [1] came out at 1. This molecule also showed a CC50 at 72 h in [4] of 8 µg/mL (≈ 10.5 µM). In series [7], this molecule registered an MIC of 8 µg/mL (≈ 10.5 µM).
`CO/N=C1/C(=O)N(Cc2cn(CC(=O)N3CCC[C@@H]4CN(c5c(F)cc6c(=O)c(C(=O)O)cn(C7CC7)c6c5OC)C[C@@H]43)nn2)c2ccc(C)cc21`: in series [1], the selectivity ratio was 16. In addition, half-maximal cytotoxicity in [4] (CC50 at 72 h) was put at 64 µg/mL (≈ 89.8 µM). The molecule further gave an MIC in series [7] of 4 µg/mL (≈ 5.61 µM).
In the same order, the values of `COc1c(N2C[C@H]3CCCN(C(=O)Cn4cc(CN5C(=O)C(=O)c6cc(C)ccc65)nn4)[C@H]3C2)c(F)cc2c(=O)c(C(=O)O)cn(C3CC3)c12` are 32, 64 µg/mL (≈ 93.6 µM) and 2 µg/mL (≈ 2.93 µM).
On to `COc1c(N2CCNC(C)C2)c(F)cc2c(=O)c(C(=O)O)cn(C3CC3)c12` (centres undefined) [GATIFLOXACIN], for which the selectivity ratio in series [1] turned out to be 128. Further, it took 64 µg/mL (≈ 170 µM) to reach half-maximal cytotoxicity in series [4] (CC50 at 72 h). The molecule further showed an MIC in series [7] of 0.5 µg/mL (≈ 1.33 µM). The same molecule showed a pIC50 in series [8] of 4.88.
With `NNC(=O)c1ccncc1` [ISONIAZID], the selectivity ratio in series [1] is 1024. In series [7], this molecule yielded an MIC of 0.12 µg/mL (≈ 0.875 µM).
`COc1c(N2C[C@@H]3CCCN[C@@H]3C2)c(F)cc2c(=O)c(C(=O)O)cn(C3CC3)c12` [MOXIFLOXACIN]: the Cmax in series [2] is 10800 ng/mL. Also, the Tmax in series [3] was 27 min. Moreover, in [6], the total exposure AUC(0-inf) was 19200 ng·h/mL. The MIC in series [7] is 0.12 µg/mL (≈ 0.299 µM).
Consider `CO[C@H]1/C=C/O[C@@]2(C)Oc3c(C)c(O)c4c(O)c(c(/C=N/N5CCN(C)CC5)c(O)c4c3C2=O)NC(=O)/C(C)=C\C=C\[C@H](C)[C@H](O)[C@@H](C)[C@@H](O)[C@@H](C)[C@H](OC(C)=O)[C@@H]1C` [RIFAMPIN], for which, in series [1], the selectivity ratio was more than 512. This molecule registered a CC50 at 72 h in [4] of more than 128 µg/mL. In series [7], this molecule showed an MIC of 0.06 µg/mL (≈ 0.0729 µM).
